ChEMBL document CHEMBL1240473, “Synthesis and bioassay of aminosulfonyl-1,3,4-oxadiazoles and their interconversion to 1,3,4-thiadiazoles” (2010)
In brackets after ≈: the same amount, converted by molar mass.

Tests used:
Format in all cases: functional
[1] = tested on: Fusarium solani; assay: Antimicrobial activity against Fusarium solani NCIM 1330 at 100 ug/disk after 48 hrs by agar disc-diffusion method; details: NCIM 1330, 48 h, read-out: DIZ
How it was run: (§1)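 Agar disc diffusion with NCIM strains. Sterile 6 mm filter-paper discs were moistened with compound in DMSO at 100 or 200 per disc and placed on agar plates pre-inoculated with each organism. Plates were incubated at 37 °C. Growth-inhibition zone diameter was read at 24 h for bacteria and 48 h for fungi.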

[2] = tested on: Curvularia lunata; assay: Antimicrobial activity against Curvularia lunata NCIM 716 at 100 ug/disk after 48 hrs by agar disc-diffusion method; details: NCIM 716, 48 h, read-out: DIZ; how it was run: as §1
[3] = tested on: Proteus vulgaris; assay: Antimicrobial activity against Proteus vulgaris NCIM 2027 at 200 ug/disk after 24 hrs by agar disc-diffusion method; details: NCIM 2027, 24 h, read-out: DIZ
[4] = tested on: Bacillus subtilis; assay: Antimicrobial activity against Bacillus subtilis NCIM 2063 at 200 ug/disk after 24 hrs by agar disc-diffusion method; details: NCIM 2063, 24 h, read-out: DIZ; how it was run: as §1
[5] = Antioxidant activity assessed as nitric oxide scavenging activity at 100 uM after 120 min by Griess assay
How it was run: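 Sodium nitroprusside (5 mM) in phosphate buffer pH 7.4 was incubated with test compound dissolved in dioxane/methanol at 25 °C for 120 min. A solvent-only control was run in parallel. Aliquots were mixed 1:1 with Griess reagent (1% sulfanilamide, 0.1% N-naphthylethylenediamine dihydrochloride, 2% o-phosphoric acid in water).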

[6] = tested on: Bacillus subtilis; assay: Antimicrobial activity against Bacillus subtilis NCIM 2063 at 100 ug/disk after 24 hrs by agar disc-diffusion method; details: NCIM 2063, 24 h, read-out: DIZ; how it was run: as §1
[7] = tested on: Fusarium solani; assay: Antimicrobial activity against Fusarium solani NCIM 1330 at 200 ug/disk after 48 hrs by agar disc-diffusion method; details: NCIM 1330, 48 h, read-out: DIZ; how it was run: as §1
[8] = tested on: Radical scavenging activity; assay: Antioxidant activity assessed as DPPH free radical scavenging activity at 100 uM after 20 mins
How it was run: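 Compound solutions were added to DPPH in dioxane/ethanol and kept at ambient temperature for 20 min, then absorbance was read at 517 nm. Percent inhibition = (A_control − A_sample)/A_control × 100, […].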

[9] = tested on: Klebsiella pneumoniae; assay: Antimicrobial activity against Klebsiella pneumoniae NCIM 2957 at 200 ug/disk after 24 hrs by agar disc-diffusion method; details: NCIM 2957, 24 h, read-out: DIZ; how it was run: as §1
[10] = tested on: Staphylococcus aureus; assay: Antimicrobial activity against Staphylococcus aureus NCIM 5021 at 100 ug/disk after 24 hrs by agar disc-diffusion method; details: NCIM 5021, 24 h, read-out: DIZ; how it was run: as §1
[11] = tested on: Proteus vulgaris; assay: Antimicrobial activity against Proteus vulgaris NCIM 2027 at 100 ug/disk after 24 hrs by agar disc-diffusion method; details: NCIM 2027, 24 h, read-out: DIZ
[12] = tested on: Klebsiella pneumoniae; assay: Antimicrobial activity against Klebsiella pneumoniae NCIM 2957 at 100 ug/disk after 24 hrs by agar disc-diffusion method; details: NCIM 2957, 24 h, read-out: DIZ; how it was run: as §1
[13] = tested on: Staphylococcus aureus; assay: Antimicrobial activity against Staphylococcus aureus NCIM 5021 at 200 ug/disk after 24 hrs by agar disc-diffusion method; details: NCIM 5021, 24 h, read-out: DIZ; how it was run: as §1
[14] = tested on: Aspergillus niger; assay: Antimicrobial activity against Aspergillus niger NCIM 596 at 100 ug/disk after 48 hrs by agar disc-diffusion method; details: NCIM 596, 48 h, read-out: DIZ; how it was run: as §1
[15] = tested on: Aspergillus niger; assay: Antimicrobial activity against Aspergillus niger NCIM 596 at 200 ug/disk after 48 hrs by agar disc-diffusion method; details: NCIM 596, 48 h, read-out: DIZ; how it was run: as §1
[16] = tested on: Curvularia lunata; assay: Antimicrobial activity against Curvularia lunata NCIM 716 at 200 ug/disk after 48 hrs by agar disc-diffusion method; details: NCIM 716, 48 h, read-out: DIZ; how it was run: as §1
[17] = tested on: Staphylococcus aureus; assay: Antimicrobial activity against Staphylococcus aureus NCIM 5021 after 24 hrs by microdilution susceptibility method; details: NCIM 5021, 24 h
How it was run: (§2)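 Broth microdilution MIC with NCIM strains. Compounds and the references (chloramphenicol, antibacterial; ketoconazole, antifungal) were dissolved in DMSO at 800 and diluted two-fold from 400 down to 6.25. Wells were inoculated with the microbial suspension and incubated at 36 °C, 24 h for bacteria and 48 h for fungi. MIC was the lowest concentration with no visible growth.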

[18] = tested on: Klebsiella pneumoniae; assay: Antimicrobial activity against Klebsiella pneumoniae NCIM 2957 after 24 hrs by microdilution susceptibility method; details: NCIM 2957, 24 h; how it was run: as §2
[19] = tested on: Bacillus subtilis; assay: Antimicrobial activity against Bacillus subtilis NCIM 2063 after 24 hrs by microdilution susceptibility method; details: NCIM 2063, 24 h; how it was run: as §2
[20] = tested on: Aspergillus niger; assay: Antimicrobial activity against Aspergillus niger NCIM 596 after 48 hrs by microdilution susceptibility method; details: NCIM 596, 48 h; how it was run: as §2
[21] = tested on: Proteus vulgaris; assay: Antimicrobial activity against Proteus vulgaris NCIM 2027 after 24 hrs by microdilution susceptibility method; details: NCIM 2027, 24 h
[22] = tested on: Curvularia lunata; assay: Antimicrobial activity against Curvularia lunata NCIM 716 after 48 hrs by microdilution susceptibility method; details: NCIM 716, 48 h; how it was run: as §2
[23] = tested on: Fusarium solani; assay: Antimicrobial activity against Fusarium solani NCIM 1330 after 48 hrs by microdilution susceptibility method; details: NCIM 1330, 48 h; how it was run: as §2

Compound | zone of inhibition at 100 µg/disc [1] | zone of inhibition at 100 µg/disc [2] | zone of inhibition at 200 µg/disc [3] | zone of inhibition at 200 µg/disc [4] | Activity [5] | zone of inhibition at 100 µg/disc [6] | zone of inhibition at 200 µg/disc [7] | Activity [8] | zone of inhibition at 200 µg/disc [9] | zone of inhibition at 100 µg/disc [10] | zone of inhibition at 100 µg/disc [11] | zone of inhibition at 100 µg/disc [12] | zone of inhibition at 200 µg/disc [13] | zone of inhibition at 100 µg/disc [14] | zone of inhibition at 200 µg/disc [15] | zone of inhibition at 200 µg/disc [16] | further results
Cc1ccc(NS(=O)(=O)Cc2nnc(-c3ccc(C)cc3)o2)cc1 | 12 mm | 14 mm | 9 mm | 10 mm | 54.3% | 9 mm | 15 mm | 58.1% | 8 mm | 10 mm | 7 mm | 7 mm | 12 mm | 10 mm | 12 mm | 16 mm | –
O=C1O[C@H]([C@@H](O)CO)C(O)=C1O | – | – | – | – | 96.9% | – | – | 95.4% | – | – | – | – | – | – | – | – | –
O=S(=O)(Cc1nnc(-c2ccccc2)o1)Nc1ccccc1 | 11 mm | 13 mm | 8 mm | 11 mm | 63.5% | 9 mm | 13 mm | 62.3% | 9 mm | 10 mm | 6 mm | 7 mm | 13 mm | 12 mm | 16 mm | 15 mm | –
O=S(=O)(Cc1nnc(CS(=O)(=O)c2ccccc2)s1)Nc1ccccc1 | 31 mm | 30 mm | 26 mm | 31 mm | 22.6% | 29 mm | 33 mm | 23.8% | 29 mm | 27 mm | 23 mm | 27 mm | 30 mm | 29 mm | 30 mm | 32 mm | MIC [17]: 50 mg/L (≈ 122 µM); MIC [18]: 50 mg/L (≈ 122 µM); MIC [19]: 25 mg/L (≈ 61 µM); MIC [20]: 50 mg/L (≈ 122 µM); MIC [21]: 100 mg/L (≈ 244 µM); MIC [22]: 100 mg/L (≈ 244 µM); MIC [23]: 100 mg/L (≈ 244 µM)
Cc1ccc(NS(=O)(=O)Cc2nnc(-c3ccc(C)cc3)s2)cc1 | 19 mm | 21 mm | 15 mm | 24 mm | 29.4% | 22 mm | 22 mm | 32.3% | 19 mm | 20 mm | 13 mm | 18 mm | 23 mm | 17 mm | 18 mm | 24 mm | –
O=S(=O)(Cc1nnc(CS(=O)(=O)c2ccccc2)o1)Nc1ccccc1 | 13 mm | 16 mm | 14 mm | 15 mm | 66.8% | 12 mm | 16 mm | 64.7% | 12 mm | 13 mm | 12 mm | 11 mm | 14 mm | 14 mm | 17 mm | 20 mm | –
O=S(=O)(Cc1nnc(-c2ccc(Cl)cc2)o1)Nc1ccc(Cl)cc1 | 14 mm | 13 mm | 11 mm | 13 mm | 70.5% | 11 mm | 16 mm | 69.6% | 10 mm | 12 mm | 10 mm | 9 mm | 14 mm | 11 mm | 13 mm | 15 mm | –
O=S(=O)(Cc1nnc(-c2ccccc2)s1)Nc1ccccc1 | 22 mm | 24 mm | 16 mm | 20 mm | 25.4% | 18 mm | 24 mm | 27.8% | 17 mm | 19 mm | 15 mm | 14 mm | 22 mm | 19 mm | 21 mm | 25 mm | –
CC(=O)N1CCN(c2ccc(OCC3COC(Cn4ccnc4)(c4ccc(Cl)cc4Cl)O3)cc2)CC1 (centres undefined) [KETOCONAZOLE] | 38 mm | 41 mm | – | – | – | – | 42 mm | – | – | – | – | – | – | 36 mm | 39 mm | 44 mm | MIC [20]: 6.25 mg/L (≈ 11.8 µM); MIC [22]: 6.25 mg/L (≈ 11.8 µM); MIC [23]: 12.5 mg/L (≈ 23.5 µM)
Cc1ccc(NS(=O)(=O)Cc2nnc(CS(=O)(=O)c3ccc(C)cc3)o2)cc1 | 14 mm | 15 mm | 12 mm | 13 mm | 57.2% | 11 mm | 18 mm | 58.6% | 12 mm | 12 mm | 10 mm | 10 mm | 15 mm | 13 mm | 15 mm | 17 mm | –
O=C(N[C@H](CO)[C@H](O)c1ccc([N+](=O)[O-])cc1)C(Cl)Cl [CHLORAMPHENICOL] | – | – | 45 mm | 44 mm | – | 38 mm | – | – | 42 mm | 35 mm | 42 mm | 37 mm | 41 mm | – | – | – | MIC [17]: 6.25 mg/L (≈ 19.3 µM); MIC [18]: 12.5 mg/L (≈ 38.7 µM); MIC [19]: 6.25 mg/L (≈ 19.3 µM); MIC [21]: 12.5 mg/L (≈ 38.7 µM)
O=S(=O)(Cc1nnc(CS(=O)(=O)c2ccc(Cl)cc2)o1)Nc1ccc(Cl)cc1 | 17 mm | 14 mm | 14 mm | 14 mm | 69.4% | 12 mm | 19 mm | 71% | 13 mm | 13 mm | 13 mm | 11 mm | 15 mm | 16 mm | 18 mm | 18 mm | –
